Assay results as given in ChEMBL document CHEMBL4819003, “Optimization of novel oxidative DIMs as Nur77 modulators of the Nur77-Bcl-2 apoptotic pathway” (Eur J Med Chem, 2021).
Calls of active or inactive are those of the source. The calls are words filed in the database; no cut-off is given here.

Legend:
[1] = Tmax in female Sprague-Dawley rat at 5 mg/kg, po measured for 36 hrs by LC-MS/MS analysis; assay type: ADME, organism-based; conditions: in vivo
In short: (§1)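 Sprague-Dawley rats (200–220 g), three males and three females per route group. Dosed 5 mg/kg orally or 0.5 mg/kg IV as a solution in DMSO/T-80/H2O (1:5:94 by volume). Heparinized blood was drawn from 5 min to 36 h after IV and 1–36 h after oral dosing. Plasma was protein-precipitated with methanol (2% HCl) plus carbamazepine internal standard and assayed by LC-MS/MS. Parameters were taken from concentration-time data; n = 3 per sex, mean ± SD.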

[2] = AUC (0 to t) in female Sprague-Dawley rat at 0.5 mg/kg, iv measured for 36 hrs by LC-MS/MS analysis; assay type: ADME, organism-based; design: dose 0.5 mg/kg, time 36 hrs; conditions: in vivo
In short: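 Sprague-Dawley rats (200–220 g), three per sex per route, were dosed at 0.5 mg/kg IV or 5 mg/kg PO in DMSO/Tween-80/water (1:5:94). Heparinized blood was drawn from 5 min to 36 h after IV dosing and from 1 h to 36 h after oral dosing. Plasma was deproteinized with methanol (2% HCl) plus carbamazepine internal standard, measured by LC-MS/MS, and reported as mean ± SD.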

[3] = Oral bioavailability in female Sprague-Dawley rat at 5 mg/kg measured for 36 hrs by LC-MS/MS analysis; assay type: ADME, organism-based; conditions: in vivo; in short: as §1
[4] = Half life in male Sprague-Dawley rat at 0.5 mg/kg, iv measured for 36 hrs by LC-MS/MS analysis; assay type: ADME, organism-based; conditions: in vivo
[5] = Selectivity index, ratio of IC50 for human MCF-10A cells to IC50 for human BT-549 cells
[6] = Volume of distribution at steady state in male/female Sprague-Dawley rat at 0.5 mg/kg, iv measured for 36 hrs by LC-MS/MS analysis; assay type: ADME, organism-based; conditions: in vivo
In short: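 Sprague-Dawley rats (200–220 g), four per route group (2 male, 2 female), given 0.5 mg/kg IV or 5 mg/kg orally in DMSO/T-80/H2O (1:5:94). Heparinized blood was sampled at 5 min–36 h after IV and at 0.5, 1, 3, 4, 6, 8, 10, 12, 24 and 36 h after oral dosing. Plasma was methanol (2% HCl)-precipitated with carbamazepine internal standard and quantified by LC-MS/MS. Parameters reported as mean ± SD.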

[7] = target: T1, Nuclear receptor subfamily 4immunitygroup A member 1 (Homo sapiens, UniProt P22736); assay: Modulation of GFP-Nur77 (unknown origin) transfected in human HEK293T cells co-transfected with Flag-tagged Bcl2 assessed as interaction of Nur77 with Bcl2 in mitochondria at 0.5 uM measured after 2 hrs by confocal microscopy; conditions: filed as modulator
In short: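 HEK293T cells were lipofectamine-cotransfected with Flag-Bcl-2 and GFP-Nur77 or GFP-Nur77-LBD, then given 0.5 μM compound for 2 h. Cells were fixed in 4% paraformaldehyde, permeabilised with 0.1% Triton X-100, blocked in 1% BSA and stained with anti-Flag plus DAPI. Mitochondrial colocalisation with Bcl-2 was read by confocal microscopy.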

[8] = AUC (0 to t) in male/female Sprague-Dawley rat at 0.5 mg/kg, iv measured for 36 hrs by LC-MS/MS analysis; assay type: ADME, organism-based; design: dose 0.5 mg/kg, time 36 hrs; conditions: both, in vivo
In short: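 Four Sprague-Dawley rats per route (2 male, 2 female; 200–220 g) received 0.5 mg/kg IV or 5 mg/kg PO in DMSO/Tween-80/water (1:5:94). Heparinized blood was taken at 5 min–36 h after IV dosing and at 0.5, 1, 3, 4, 6, 8, 10, 12, 24 and 36 h after oral dosing. Methanol (2% HCl) precipitation with carbamazepine internal standard preceded LC-MS/MS; values are mean ± SD.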

[9] = target: T1, Nuclear receptor subfamily 4immunitygroup A member 1; assay: Modulation of Myc-Nur77 (unknown origin) transfected in human HEK293T cells co-transfected with Flag-tagged Bcl2 assessed as interaction of Nur77 with Bcl2 at 0.5 uM measured after 1 to 3 hrs by co-immunoprecipitation assay; assay type: cell-based; conditions: filed as modulator, time 1-3 hrs
In short: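 HEK293T cells cotransfected with Flag-Bcl-2 and Myc-Nur77 were treated with or without 0.5 μM compound over the indicated times. They were lysed in Triton X-100 buffer with protease inhibitors; 5% of lysate was kept as input. Lysate was immunoprecipitated with anti-Flag at 4 °C for 12 h, then protein A-Sepharose for 3 h, washed three times in PBS and western blotted.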

[10] = tested on: HCT-116; assay: Induction of apoptosis in human HCT-116 cells assessed as PARP cleavage at 0.5 uM measured after 6 hrs by western blot assay; assay type: functional, cell-based
In short: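 Cells exposed to 0.5 µM for 6 h. Lysates resolved by SDS-PAGE and blotted to PVDF, blocked in 5% milk/TBST, probed with primary antibodies at 1:1000, ECL detection. Apoptosis scored as the densitometric ratio of cleaved PARP band to intact PARP band; mean ± SD, n = 3.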

[11] = Cmax in male/female Sprague-Dawley rat at 0.5 mg/kg, iv measured for 36 hrs by LC-MS/MS analysis; assay type: ADME, organism-based; design: route intravenous, dose 0.5 mg/kg, time 36 hrs; conditions: both, in vivo
[12] = Half life in male/female Sprague-Dawley rat at 0.5 mg/kg, iv measured for 36 hrs by LC-MS/MS analysis; assay type: ADME, organism-based; conditions: both, in vivo
[13] = target: T1, Nuclear receptor subfamily 4immunitygroup A member 1; assay: Modulation of Myc-Nur77 (unknown origin) transfected in human HEK293T cells assessed as induction of Myc-Nur77 mitochondrial targeting by measuring increase in Myc-Nur77 accumulation in mitochondria at 0.5 uM measured after 2 hrs by western blot analysis; conditions: filed as modulator
In short: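 HEK293T cells transfected with Myc-Nur77 were exposed to 0.5 μM compound for 2 h. Cells were homogenised in sucrose Buffer D; 500 g then 5000 g spins gave a mitochondrial pellet. Whole-cell and mitochondrial fractions were western blotted for Myc-Nur77, with PARP and Tom20 as fraction-purity markers.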

T1 sequence (P22736 whole entry, the tested form may be a part): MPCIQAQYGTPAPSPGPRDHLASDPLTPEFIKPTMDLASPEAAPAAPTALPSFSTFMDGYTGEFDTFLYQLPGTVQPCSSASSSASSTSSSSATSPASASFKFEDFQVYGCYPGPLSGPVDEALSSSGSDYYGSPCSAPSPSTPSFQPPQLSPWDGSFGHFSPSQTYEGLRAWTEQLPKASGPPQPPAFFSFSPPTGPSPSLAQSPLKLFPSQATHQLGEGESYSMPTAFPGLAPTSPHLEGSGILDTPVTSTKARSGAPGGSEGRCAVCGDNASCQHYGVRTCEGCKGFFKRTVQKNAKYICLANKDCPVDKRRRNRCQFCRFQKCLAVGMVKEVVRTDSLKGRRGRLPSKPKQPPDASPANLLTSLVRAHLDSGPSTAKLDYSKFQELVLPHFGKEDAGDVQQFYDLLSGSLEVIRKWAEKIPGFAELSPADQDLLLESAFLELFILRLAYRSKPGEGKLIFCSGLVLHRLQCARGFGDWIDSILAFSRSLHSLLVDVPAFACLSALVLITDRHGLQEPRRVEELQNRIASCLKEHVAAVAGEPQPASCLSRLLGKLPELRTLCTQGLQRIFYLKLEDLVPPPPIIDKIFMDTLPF

| Tmax [1] [h] | AUC(0-t) at 36 h [2] [ng·h/mL] | bioavailability [3] [%] | half-life [4] [h] | Vdss [6] [L/kg] | Activity [7] | AUC(0-t) at 36 h [8] [ng·h/mL] | Activity [9] | Cmax [11] [ng/mL] | half-life [12] [h] | Activity [13] | SMILES | Ratio IC50 [5] | Activity [10] |
| --- | --- | --- | --- | --- | --- | --- | --- | --- | --- | --- | --- | --- | --- |
| 5.33 | 1730 | 22.8 | 4.05 |  |  |  |  |  |  |  | CS(=O)(=O)[O-].FC(F)(F)c1ccc([C+](c2c[nH]c3ccccc23)c2c[nH]c3ccccc23)cc1 |  |  |
|  |  |  |  | 3.69 | Active | 501 | Active | 561 | 2.66 | Active | CS(=O)(=O)[O-].Cn1cc([C+](c2ccc(C(F)(F)F)cc2)c2c[nH]c3ccccc23)c2ccccc21 | 40 | Active |
